Source: PubChem BioAssay (several laboratories)
Only some compounds are listed: those with a hit (about 3.7% of all), similar ones and a draw of the others.
INS promoter inh = inhibitors of insulin promoter-driven GFP, primary screen, imaging, TRM-6 cells (human fetal islet line), eGFP reporter, cell count | inhibition, % at 2 µM | reporter expression induced with tamoxifen | 0.9% of 130,000 active | AID 1273, 2008;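 active = inhibition above the mean plus 3 SD, with well images judged a real hit on visual review, cut at about 60% in these data, passing the limit was not always enough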
Yeast lifespan up = compounds extending yeast replicative lifespan, primary screen, S. cerevisiae, OD615. S. cerevisiae growth with nicotinamide; deaD strain in restrictive glucose medium. AID 775, 2007. 0.68% of 130,000 active. inhibition of the nicotinamide effect, % at 10 µM;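 active = inhibition above a set limit, placed 3 SD over the median of all compounds, cut at about 26% in these data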;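 note: 0% = nicotinamide-treated wells and 100% = cells grown without nicotinamide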
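Measured by: optical density (absorbance) at 615 nm; System: modified budding yeast, DeaD strain; Medium: restrictive CSMM-D dextrose medium; Timing: 4 h preincubation then 48 h treatment at 30 °C.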
HMGR II inh = inhibitors of E. faecalis class II HMGR, primary screen, biochemical, Enterococcus faecalis; inhibition, % at 10 µM; purified E. faecalis HMGR, NADPH absorbance 340 nm kinetic; 0.41% of 190,000 active; HMG-CoA reductase (Enterococcus faecalis, mvaE);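 active = inhibition above a set limit, the median over all tested compounds plus 3 SD, cut at about 9.5% in these data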;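 note: enzyme runs in reverse so mevalonate oxidation gives rising NADPH absorbance; 0% = complete reaction with DMSO and 100% = background rate lacking mevalonate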
Yeast growth inh = growth inhibitors of yeast BB579 in restrictive medium, primary screen, yeast lifespan-shortening project, S. cerevisiae; OD615, 48 h; inhibition, % at 10 µM; 0.51% of 140,000 active; AID 804, 2007;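 active = inhibition above a set limit, 3 SD over the mean compound inhibition, cut at about 44% in these data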
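Assay system – yeast BB579 (DeaD) · Dosing – single compound dose of 10 µM, 0.25% DMSO final · Detection – OD615 turbidity measurement · Buffer or medium – CSMM-D restrictive synthetic medium containing dextrose (glucose) · Benchmarks – positive control amphotericin B 10 µg/mL · Incubation – 48 h exposure, 30 °C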
RAM network inh = inhibitors of the yeast RAM network, primary screen, dse1pr::URA3 reporter, 5-FOA selection; S. cerevisiae dse1pr::URA3 reporter, 5-FOA growth OD615, 2 d; analog-sensitive cbk1-as2 kinase mutant strain; inhibition, % at 50 µM; 1.8% of 190,000 active;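 active = inhibition above a set limit, 3 SD over mean compound inhibition, cut at about 8.4% in these data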;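 note: 0% = DMSO-only wells with no growth and 100% = 10 µM 1-NA-PP1 full growth; inhibition rescues growth on 5-FOA so higher OD means more RAM inhibition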
* marks the source's active call; other numbers are inactive results; nt = no result given.

SMILES	INS promoter inh	Yeast lifespan up	HMGR II inh	Yeast growth inh	RAM network inh
Cc1ccc(S(=O)(=O)Nc2ccccc2/C=N/c2nc3ccccc3n2C(C)C)cc1	10.7	53.4*	-7.6	-9.6	0.0
COC(=O)C1=C(O)C(C(=O)OC)C(c2ccc(C)cc2)C(C#N)(C#N)C1c1ccc(C)cc1 (stereo not given)	59.1	nt	0.3	-35.4	8.5*
Cc1cc(Cl)ccc1NC(=S)NCCC(c1ccccc1)c1ccccc1	25.0	-5.4	1.8	20.2	5.0
CCn1nc(C)c(NC(=O)c2cnn3c(C(F)F)cc(-c4ccccc4)nc23)c1C	-35.7	nt	-3.9	nt	1.2
O=C(NNc1nc(N2CCOCC2)nc(N2CCOCC2)n1)Nc1ccc(Cl)cc1	nt	nt	-3.6	nt	2.4
Cc1cccc(C)c1Nc1nnc(SCc2nc3ccccc3c(=O)[nH]2)s1	-76.9	4.5	-2.0	-30.4	6.1
COc1ccccc1N=CC1=C(O)CC(c2ccccc2)CC1=O (stereo not given)	nt	-4.8	0.8	-31.1	5.1
NC(=O)CSc1nnc(-c2ccc([N+](=O)[O-])cc2)o1	nt	nt	14.2*	nt	1.1
CC(C)C(=O)NC(c1cccs1)c1cc([N+](=O)[O-])c2cccnc2c1O (stereo not given)	nt	-13.0	-3.3	1.1	-1.5
CS(=O)(=O)N1CCC(Oc2ccccc2C(=O)N2CCN(CC3CC3)CC2)CC1	-34.8	nt	-2.9	nt	1.1
Cc1ccc2nsnc2c1NC(=O)COc1ccccc1	-66.7	nt	-0.6	nt	0.9
COc1ccc(C(=O)/C=C/N2CCCCC2)cc1OC	22.6	-5.7	2.4	53.1*	3.4
Cc1ccc2c(c1)C(=NC1CCCCC1)c1cc3ccccc3nc1-2	90.6*	-9.2	-1.3	59.7*	3.3
O=C(C1CCCO1)N1CCN(c2ccccn2)CC1 (stereo not given)	30.0	nt	-2.9	nt	0.1
CC(C)NCC(O)(c1ccc(Cl)cc1)c1ccc(Cl)cc1	-135.0	nt	13.1*	nt	0.1
Nc1cc(C(=O)O)c(Oc2ccc(Cl)cc2Cl)cc1C(=O)O	66.7*	6.5	-5.2	-9.6	-0.8
Cc1cc(C)c(NS(=O)(=O)c2ccc(NC(=O)CCC(=O)O)cc2)c(C)c1	8.3	nt	-0.8	nt	3.2
CCOC(=O)Cn1c(C)cc(=O)c2cccc(C)c21	28.6	-29.0	12.2*	-7.7	0.1
CCN1CCN(c2cc(-c3ccccc3)nc3cc(-c4cccc(F)c4)nn23)CC1	66.7	nt	9.6*	-66.1	-0.7
O=C(CSc1nnc(Nc2ccccc2)s1)NN1C(=O)NC2(CCCCC2)C1=O	10.5	-1.6	0.3	-0.9	0.8
CCOc1cc(N2CCOCC2)c(OCC)cc1NC(=O)c1ccc(OCc2c(C)noc2C)c(OC)c1	-9.7	1.8	-1.6	-54.4	8.7*
NC(N)=NS(=O)(=O)c1ccc(NC(=S)NC(=O)c2ccc3c(c2)OCO3)cc1	-58.3	nt	0.9	nt	9.1*
Cc1nnc(SC(C)C(=O)Nc2ccc3c(c2)OCCO3)s1 (stereo not given)	nt	-7.5	1.1	-52.8	1.8
O=C(O)CC(NC(=O)C1c2ccccc2Oc2ccccc21)c1ccc(OC2CCCC2)cc1 (stereo not given)	nt	nt	-4.2	nt	1.3
CCOC(=O)c1ccccc1N1C(=O)CSC1=S	28.6	36.9*	-1.0	-24.6	0.2
SMILES	INS promoter inh	Yeast lifespan up	HMGR II inh	Yeast growth inh	RAM network inh
O=[N+]([O-])c1cc(Cc2ccccc2)cc(C=Nc2ccc(N3CCOCC3)cc2)c1O	-25.8	-10.0	-4.5	99.6*	-0.1
CC(=O)Nc1ccc(Nc2cc(C)nc3c(-c4ccccc4)cnn23)cc1	75.0*	-9.8	-1.3	-35.8	0.8
N=c1n(Cc2ccc(Cl)cc2)c2ccccc2n1CC(O)COc1ccccc1 (stereo not given)	nt	nt	-7.1	nt	-1.3
O=C(c1nc2ccccn2c1CN1CCCC(OCc2ccccc2)C1)N1CCCC1 (stereo not given)	nt	nt	-0.3	nt	0.1
Nc1nc(F)cc(NCc2ccccc2)n1	-114.3	nt	-4.4	nt	1.4
Cc1ccc2nc(NC(=O)C3CCN(S(=O)(=O)c4cnc[nH]4)CC3)sc2c1	-83.3	6.3	5.4	-50.4	11.1*
COc1ccc(N=C2SC(C(=O)Nc3ccc4c(c3)OCO4)CC(=O)N2C)cc1 (stereo not given)	nt	-4.3	-0.9	-39.4	2.5
CC(=O)Nc1ccc(OS(=O)(=O)c2ccc([N+](=O)[O-])cc2)cc1	nt	nt	-1.0	nt	0.1
CCCOc1ccc(OCCn2nc(C(=O)O)c3ccccc3c2=O)cc1	-40.0	nt	-2.1	nt	9.6*
C(=N\Nc1nc2ccccc2[nH]1)/c1ccc2c(c1)OCO2	37.5	nt	-3.3	nt	0.6
Cn1cnnc1Sc1ccc(/C=C/C(=O)c2ccc(O)cc2)cc1[N+](=O)[O-]	50.0	nt	-1.8	nt	8.4*
CCOc1cc(C2C3=C(CCCC3=O)N(CCC(=O)O)C3=C2C(=O)CCC3)ccc1OS(=O)(=O)c1ccc(C)cc1	30.0	1.1	-4.5	-16.4	2.1
Fc1ccc(-c2csc(-c3ccncc3)n2)cc1	-15.0	nt	-0.5	nt	1.0
C(=N\Nc1nc(Nc2ccccc2)nc(Nc2ccccc2)n1)/c1ccncc1	nt	nt	-0.9	nt	0.9
COc1ccc(-c2cc(Nc3ccccc3NC(=O)C(F)(F)F)n(CCC#N)n2)cc1	60.0*	-0.6	-2.9	-24.0	1.8
C=CCn1c(COc2cc(C)ccc2C(C)C)nnc1SCC(=O)c1c(N)n(C)c(=O)n(C)c1=O	15.4	4.1	-3.6	-7.2	-1.2
CCN(CC)C(=O)c1ccc(NS(=O)(=O)c2ccc(/C=C/C(=O)O)cc2)cc1	40.0	nt	-1.5	nt	1.4
Cc1ccc(C2=NN=C(NC(=O)C(F)(F)F)SC2)cc1	nt	nt	-0.4	nt	-0.1
CC(C)CC(=O)NC(NCC1CCCO1)C(Cl)(Cl)Cl (stereo not given)	-50.0	-3.7	-0.7	12.4	1.4
CC(C)(C)NCC(O)(c1ccc(Cl)cc1)c1ccc(Cl)cc1	-65.8	nt	-1.7	nt	-0.3
COc1cccc(O[C@@H]2O[C@@H]3COC(C)(C)O[C@H]3[C@H](O)[C@H]2NC(C)=O)c1	12.5	nt	10.0*	-28.8	4.6
O=C(CSc1nnc(-c2ccco2)n1-c1ccccc1)NCc1ccco1	80.6*	-13.9	-0.3	-45.7	2.1
CCC(=O)NC(/C=C/c1ccccc1)c1cc([N+](=O)[O-])c2cccnc2c1O (stereo not given)	nt	-2.7	-7.6	-3.4	10.7*
CCO[C@H]1OC(C(N)=O)=C[C@@H](C2CCCCC2)[C@@H]1CCCO	nt	nt	1.6	nt	0.8
COc1ccc(NC(=O)c2ccc(-c3ccccc3Cl)o2)cc1	19.1	-3.1	-2.0	-50.9	8.7*
CC(=O)Nc1nc(C)c(Oc2ccccc2)c(=O)[nH]1	0.0	81.4*	-4.1	-40.0	0.3
Cc1ccc(NC(=O)C(C)c2cccc(C(=O)c3ccccc3)c2)cc1O (stereo not given)	-64.3	7.2	-1.3	-56.0	8.8*
Cc1c(N/C(=N/S(=O)(=O)c2ccc(F)cc2)c2ccccc2)c(=O)n(-c2ccccc2)n1C	nt	nt	0.8	nt	0.7
